T1: hCBS (human cystathionine β-synthase) (Homo sapiens, UniProt P35520)
T1 sequence (P35520 1-551): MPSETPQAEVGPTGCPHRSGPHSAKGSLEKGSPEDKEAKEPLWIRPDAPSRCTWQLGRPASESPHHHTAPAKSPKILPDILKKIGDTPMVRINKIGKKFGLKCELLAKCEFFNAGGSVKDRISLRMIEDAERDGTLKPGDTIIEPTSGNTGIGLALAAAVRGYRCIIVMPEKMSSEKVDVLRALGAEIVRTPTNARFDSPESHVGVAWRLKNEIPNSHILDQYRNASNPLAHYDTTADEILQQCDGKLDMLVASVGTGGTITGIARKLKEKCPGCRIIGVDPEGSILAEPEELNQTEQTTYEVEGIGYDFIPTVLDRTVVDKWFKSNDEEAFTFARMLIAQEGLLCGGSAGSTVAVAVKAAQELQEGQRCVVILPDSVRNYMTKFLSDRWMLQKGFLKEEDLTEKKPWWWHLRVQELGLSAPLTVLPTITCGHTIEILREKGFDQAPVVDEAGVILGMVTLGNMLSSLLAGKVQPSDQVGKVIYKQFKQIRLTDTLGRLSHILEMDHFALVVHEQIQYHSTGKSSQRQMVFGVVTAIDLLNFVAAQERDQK

T2: Human cystathionine beta-synthase (human), P35520
T2 chain: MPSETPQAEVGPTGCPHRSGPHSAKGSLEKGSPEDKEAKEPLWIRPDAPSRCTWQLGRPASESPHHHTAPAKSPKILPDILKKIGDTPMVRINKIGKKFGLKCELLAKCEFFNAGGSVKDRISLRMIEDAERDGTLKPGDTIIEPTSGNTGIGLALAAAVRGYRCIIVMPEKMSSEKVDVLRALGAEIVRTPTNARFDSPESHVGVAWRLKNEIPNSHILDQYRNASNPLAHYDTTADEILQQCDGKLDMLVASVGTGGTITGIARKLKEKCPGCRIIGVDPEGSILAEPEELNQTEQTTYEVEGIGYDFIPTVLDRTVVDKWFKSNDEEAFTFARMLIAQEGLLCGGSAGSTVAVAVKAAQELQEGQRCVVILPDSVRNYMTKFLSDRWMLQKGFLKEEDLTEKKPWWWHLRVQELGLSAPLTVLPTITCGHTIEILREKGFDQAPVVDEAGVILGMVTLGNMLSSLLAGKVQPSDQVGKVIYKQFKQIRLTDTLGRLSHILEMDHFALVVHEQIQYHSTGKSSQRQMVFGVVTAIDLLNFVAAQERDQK


Key:
[1] = target: T1, hCBS (human cystathionine β-synthase); test: radioisotope CBS activity assay with L-[U-14C]serine; format: biochemical
[2] = target: T1, hCBS (human cystathionine β-synthase); test: isothermal titration calorimetry, two independent types of sites model; format: binding
Procedure, shortened: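 Purified human CBS in 20 mM Hepes pH 7.4 titrated with SAM by ITC. Without salt: 8 μM tetramer, 50 injections of 0.7 mM SAM spaced 150 s. With 200 mM NaCl: 20 μM tetramer, 19 injections of 1.06 mM SAM spaced 250 s. Isotherms fitted to a two independent types of sites model; salt titrations repeated in four independent experiments.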

[3] = target: T2, Human cystathionine beta-synthase …; test: dynamic light scattering; details: remark: other sources report otherwise

EC50 [1]	Kd [2]	stoichiometry N [3]	Molecule
3.7 ± 0.2 µM	0.013 µM		C[S+](CC[C@H](N)C(=O)O)C[C@H]1O[C@@H](n2cnc3c(N)ncnc32)[C@H](O)[C@@H]1O (stereo partly drawn) [SAM]
		4	Human cystathionine beta-synthase, P35520 1-551 (enzyme) MPSETPQAEVGPTGCPHRSGPHSAKGSLEKGSPEDKEAKEPLWIRPDAPSRCTWQLGRPASESPHHHTAPAKSPKILPDILKKIGDTPMVRINKIGKKFGLKCELLAKCEFFNAGGSVKDRISLRMIEDAERDGTLKPGDTIIEPTSGNTGIGLALAAAVRGYRCIIVMPEKMSSEKVDVLRALGAEIVRTPTNARFDSPESHVGVAWRLKNEIPNSHILDQYRNASNPLAHYDTTADEILQQCDGKLDMLVASVGTGGTITGIARKLKEKCPGCRIIGVDPEGSILAEPEELNQTEQTTYEVEGIGYDFIPTVLDRTVVDKWFKSNDEEAFTFARMLIAQEGLLCGGSAGSTVAVAVKAAQELQEGQRCVVILPDSVRNYMTKFLSDRWMLQKGFLKEEDLTEKKPWWWHLRVQELGLSAPLTVLPTITCGHTIEILREKGFDQAPVVDEAGVILGMVTLGNMLSSLLAGKVQPSDQVGKVIYKQFKQIRLTDTLGRLSHILEMDHFALVVHEQIQYHSTGKSSQRQMVFGVVTAIDLLNFVAAQERDQK

Reference: PMC4112162 (Biochimica et biophysica acta, 2014)
